2 compounds from ChEMBL document CHEMBL4251654, “Structure-based design of human immuno- and constitutive proteasomes inhibitors” (Eur J Med Chem, 2018) can be followed below.

pEC50, pIC50: −log10 of the molar value. Some results are limits rather than exact numbers.

The target in one series is T1, Proteasome subunit beta type-9 (Homo sapiens, UniProt P28065).
T1 sequence (P28065 whole entry): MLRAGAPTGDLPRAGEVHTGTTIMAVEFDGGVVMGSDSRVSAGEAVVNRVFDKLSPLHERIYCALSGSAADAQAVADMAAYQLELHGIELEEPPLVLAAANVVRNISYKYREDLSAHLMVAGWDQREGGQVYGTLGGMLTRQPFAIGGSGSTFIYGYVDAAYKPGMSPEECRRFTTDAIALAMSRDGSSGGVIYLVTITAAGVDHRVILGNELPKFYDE
Kind of series: Inhibition of human 20S immunoproteasome beta-1 using Ac-PAL-AMC as substrate incubated for 15 mins measured for 45 mins by fluorescence assay.
Settings: not given; call rule not given here
Summed up:
(§1)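 Human 20S immunoproteasome (0.3 nM) was given 15 min with compound (0.001-50 μM) in pH 8 buffer of 20 mM Tris-HCl, 10% glycerol, 0.01% SDS, 2% DMSO. Ac-PAL-AMC at 50 μM was the substrate. Fluorescence (ex 360/em 460 nm) was followed 45 min at 37 °C relative to control.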
Regarding `NCCCC[C@H](NC(=O)[C@@H](N)Cc1ccc(OCc2ccccc2)cc1)C(=O)N[C@@H](C[C@]1(O)C(=O)Nc2ccccc21)C(=O)NCc1ccccc1`, the pIC50 is 5.37.

Another series has as its target T2, Proteasome subunit beta type-8 (Homo sapiens) (UniProt P28062).
T2 sequence (whole entry): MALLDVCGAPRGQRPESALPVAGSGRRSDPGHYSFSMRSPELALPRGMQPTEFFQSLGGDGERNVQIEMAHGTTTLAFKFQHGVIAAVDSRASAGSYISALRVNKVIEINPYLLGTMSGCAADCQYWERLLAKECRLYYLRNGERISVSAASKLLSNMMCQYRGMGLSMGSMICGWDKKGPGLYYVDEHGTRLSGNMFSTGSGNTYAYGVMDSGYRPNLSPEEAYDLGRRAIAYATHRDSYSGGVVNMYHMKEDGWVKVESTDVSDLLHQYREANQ
Kind of series: Inhibition of human 20S immunoproteasome beta-5 at 50 uM using Suc-LLVY-AMC as substrate incubated for 15 mins measured for 45 mins by fluorescence assay relative to control.
Settings: not given
Summed up:
(§2)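 Human 20S cCP or iCP (0.3 nM) was exposed to compound (0.001-50 μM) for 15 min in pH 8 buffer of 20 mM Tris-HCl, 10% glycerol, 0.01% SDS, 2% DMSO. Suc-LLVY-AMC at 20 μM followed. Fluorescence (ex 360/em 460 nm) was read 45 min at 37 °C versus untreated enzyme.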
Consider `NCCCC[C@H](NC(=O)[C@@H](N)Cc1ccc(OCc2ccccc2)cc1)C(=O)N[C@@H](C[C@]1(O)C(=O)Nc2ccccc21)C(=O)NCc1ccccc1`, for which the inhibition was above 85%.

Another series has as its system HCT-116. The series is described as follows: Cytotoxicity against human HCT116 cells assessed as reduction in cell viability after 48 hrs by Hoechst 33342 staining based HCS assay. The format is functional. As to conditions: Homo sapiens, HCT-116, 48 h; read-out: EC50. In short, it runs like this: (§3)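 Cells were grown at 37 °C, 5% CO2 in medium with 10% FBS, 1% penicillin-streptomycin, 2 mM glutamine: DMEM for HuH7, MDA-MB-231 and fibroblasts, EMEM for Caco2, McCoy's for HCT116, RPMI for PC3 and NCI-H727. 4000 cells/well were seeded and dosed 24 h later at 0.1-25 μM final, from DMSO stocks. After 48 h they were fixed in ethanol/acetic acid and Hoechst-stained nuclei were counted by imaging. Survival is relative to DMSO. EC50 came from dose-response curves.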
Turning to `C[C@H](NC(=O)[C@H](Cc1ccc(OCc2ccccc2)cc1)NC(=O)OC(C)(C)C)C(=O)N[C@@H](C[C@]1(O)C(=O)Nc2ccccc21)C(=O)NCc1ccccc1`, the negative logarithm of the EC50 (pEC50) is 4.49.

In the next series the target is T3, Proteasome Macropain subunit MB1 (Homo sapiens, UniProt P28074).
T3 sequence (P28074 whole entry): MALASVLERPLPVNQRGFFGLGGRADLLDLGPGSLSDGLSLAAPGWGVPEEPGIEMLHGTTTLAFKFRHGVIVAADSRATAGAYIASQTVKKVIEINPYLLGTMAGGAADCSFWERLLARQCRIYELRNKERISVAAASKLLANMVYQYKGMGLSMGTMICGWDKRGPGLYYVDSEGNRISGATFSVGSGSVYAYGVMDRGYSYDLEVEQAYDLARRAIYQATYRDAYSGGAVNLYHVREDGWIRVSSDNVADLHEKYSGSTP
Kind of series: Inhibition of human 20S constitutive proteasome beta-5 using Suc-LLVY-AMC as substrate incubated for 15 mins measured for 45 mins by fluorescence assay.
Settings: not given
Summed up:
as §2
For the compound `NCCCC[C@H](NC(=O)[C@@H](N)Cc1ccc(OCc2ccccc2)cc1)C(=O)N[C@@H](C[C@]1(O)C(=O)Nc2ccccc21)C(=O)NCc1ccccc1`, the negative-log IC50 (pIC50) is 5.54.

A further series relates to NCI-H727. Kind of series: Cytotoxicity against human NCI-H727 cells assessed as reduction in cell viability after 48 hrs by Hoechst 33342 staining based HCS assay. The format is functional. As to conditions: nci-h727. In short, it runs like this: as §3
For `C[C@H](NC(=O)[C@H](Cc1ccc(OCc2ccccc2)cc1)NC(=O)OC(C)(C)C)C(=O)N[C@@H](C[C@]1(O)C(=O)Nc2ccccc21)C(=O)NCc1ccccc1`, the EC50 entry is “Not Active”.

The test system of another series is Fibroblast. The series is described as follows: Cytotoxicity against human fibroblasts assessed as reduction in cell viability at 25 uM after 48 hrs by Hoechst 33342 staining based HCS assay.
Settings: not given
Turning to `C[C@H](NC(=O)[C@H](Cc1ccc(OCc2ccccc2)cc1)NC(=O)OC(C)(C)C)C(=O)N[C@@H](C[C@]1(O)C(=O)Nc2ccccc21)C(=O)NCc1ccccc1`, the Activity entry is given as “Non-Toxic”.

Another series concerns the target T4, Proteasome subunit beta type-9 (Homo sapiens) (UniProt P28065).
T4 sequence (whole entry): T1 sequence (P28065 whole entry)
The series is described as follows: Inhibition of human 20S immunoproteasome beta-1 at 50 uM using Ac-PAL-AMC as substrate incubated for 15 mins measured for 45 mins by fluorescence assay relative to control.
Settings: not given
Summed up: as §1
`NCCCC[C@H](NC(=O)[C@@H](N)Cc1ccc(OCc2ccccc2)cc1)C(=O)N[C@@H](C[C@]1(O)C(=O)Nc2ccccc21)C(=O)NCc1ccccc1` registered an inhibition above 85%.

Another series concerns MDA-MB-231. Kind of series: Cytotoxicity against human MDA-MB-231 cells assessed as reduction in cell viability after 48 hrs by Hoechst 33342 staining based HCS assay. The format is functional. Particulars: mda-mb-231. In short, it runs like this: as §3
Turning to `C[C@H](NC(=O)[C@H](Cc1ccc(OCc2ccccc2)cc1)NC(=O)OC(C)(C)C)C(=O)N[C@@H](C[C@]1(O)C(=O)Nc2ccccc21)C(=O)NCc1ccccc1`, the EC50 entry was “Not Active”.

The target of the next series is T5, Proteasome component C5 (Homo sapiens) (UniProt P20618).
T5 sequence (whole entry): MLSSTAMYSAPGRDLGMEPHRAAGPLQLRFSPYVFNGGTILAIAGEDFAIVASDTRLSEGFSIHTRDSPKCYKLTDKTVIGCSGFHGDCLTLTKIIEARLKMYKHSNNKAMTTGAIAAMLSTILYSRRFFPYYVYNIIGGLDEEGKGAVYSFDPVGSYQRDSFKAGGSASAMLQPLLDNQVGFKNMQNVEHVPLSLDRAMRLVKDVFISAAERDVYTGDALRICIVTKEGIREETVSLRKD
Kind of series: Inhibition of human 20S constitutive proteasome beta-1 at 50 uM using Z-LLE-betaNA as substrate incubated for 15 mins measured for 45 mins by fluorescence assay relative to control.
Settings: not given
In short, it runs like this: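 Human 20S constitutive proteasome, 0.3 nM, was preincubated 15 min with compound (0.001-50 μM) in pH 8 Tris-HCl 20 mM, 10% glycerol, 0.01% SDS, 2% DMSO. Z-LLE-βNA at 50 μM was added. βNA fluorescence (ex 340/em 404 nm) was monitored 45 min at 37 °C against an untreated control.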
`NCCCC[C@H](NC(=O)[C@@H](N)Cc1ccc(OCc2ccccc2)cc1)C(=O)N[C@@H](C[C@]1(O)C(=O)Nc2ccccc21)C(=O)NCc1ccccc1` registered an inhibition above 85%.

Another series addresses T6, Proteasome subunit beta type-10 (Homo sapiens, UniProt P40306).
T6 sequence (P40306 whole entry): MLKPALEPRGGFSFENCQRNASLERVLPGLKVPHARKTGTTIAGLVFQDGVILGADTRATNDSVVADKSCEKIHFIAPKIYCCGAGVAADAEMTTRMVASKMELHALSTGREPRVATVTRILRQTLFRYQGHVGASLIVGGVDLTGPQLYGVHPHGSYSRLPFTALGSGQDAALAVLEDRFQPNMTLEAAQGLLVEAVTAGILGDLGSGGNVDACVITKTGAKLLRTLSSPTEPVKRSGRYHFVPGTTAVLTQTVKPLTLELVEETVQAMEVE
Kind of series: Inhibition of human 20S immunoproteasome beta-2 using BocLRR-AMC as substrate incubated for 15 mins measured for 45 mins by fluorescence assay.
Settings: not given
Turning to `NCCCC[C@H](NC(=O)[C@@H](N)Cc1ccc(OCc2ccccc2)cc1)C(=O)N[C@@H](C[C@]1(O)C(=O)Nc2ccccc21)C(=O)NCc1ccccc1`, the pIC50 is 6.09.

For a further series, the system named is Caco-2. Kind of series: Cytotoxicity against human Caco2 cells assessed as reduction in cell viability after 48 hrs by Hoechst 33342 staining based HCS assay. The format is functional. Particulars: caco-2. Summed up:
as §3
In the case of `C[C@H](NC(=O)[C@H](Cc1ccc(OCc2ccccc2)cc1)NC(=O)OC(C)(C)C)C(=O)N[C@@H](C[C@]1(O)C(=O)Nc2ccccc21)C(=O)NCc1ccccc1`, the EC50 entry was “Not Active”.

In another series the test system is Huh-7. Kind of series: Cytotoxicity against human HuH7 cells assessed as reduction in cell viability after 48 hrs by Hoechst 33342 staining based HCS assay. The format is functional. Particulars: huh-7. In short, it runs like this:
as §3
As for `C[C@H](NC(=O)[C@H](Cc1ccc(OCc2ccccc2)cc1)NC(=O)OC(C)(C)C)C(=O)N[C@@H](C[C@]1(O)C(=O)Nc2ccccc21)C(=O)NCc1ccccc1`, the EC50 result is given as “Not Active”.

For the next series, the target named is Proteasome Macropain subunit (Homo sapiens) (UniProt P49721). Kind of series: Inhibition of human 20S constitutive proteasome beta-2 at 50 uM using BocLRR-AMC as substrate incubated for 15 mins measured for 45 mins by fluorescence assay relative to control.
Sequence of Proteasome Macropain subunit (Homo sapiens) (P49721 whole entry): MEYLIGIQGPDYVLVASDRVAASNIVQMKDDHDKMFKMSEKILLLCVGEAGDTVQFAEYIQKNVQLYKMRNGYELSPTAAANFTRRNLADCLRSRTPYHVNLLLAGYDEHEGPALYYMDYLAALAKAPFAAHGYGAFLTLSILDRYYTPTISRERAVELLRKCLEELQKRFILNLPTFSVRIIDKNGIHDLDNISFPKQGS
Settings: not given
In short, it runs like this:
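Purified human 20S proteasome (cCP or iCP), 0.3 nM, preincubated 15 min with compound (0.001-50 μM) in pH 8 buffer of 20 mM Tris-HCl, 10% glycerol, 0.005% Triton X-100, 2% DMSO. Then Boc-LRR-AMC at 50 μM was added. AMC fluorescence (ex 360/em 460 nm) was followed 45 min at 37 °C. Activity is relative to an untreated control.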
Compound `NCCCC[C@H](NC(=O)[C@@H](N)Cc1ccc(OCc2ccccc2)cc1)C(=O)N[C@@H](C[C@]1(O)C(=O)Nc2ccccc21)C(=O)NCc1ccccc1` had an inhibition above 85%.

A further series concerns the target T7, Proteasome subunit beta type-8 (Homo sapiens, UniProt P28062).
T7 sequence (P28062 whole entry): T2 sequence (whole entry)
The series is described as follows: Inhibition of human 20S immunoproteasome beta-5 using Suc-LLVY-AMC as substrate incubated for 15 mins measured for 45 mins by fluorescence assay.
Settings: not given
Summed up:
as §2
In turn, `NCCCC[C@H](NC(=O)[C@@H](N)Cc1ccc(OCc2ccccc2)cc1)C(=O)N[C@@H](C[C@]1(O)C(=O)Nc2ccccc21)C(=O)NCc1ccccc1` showed a pIC50 of 5.42.

The target in another series is T8, Proteasome subunit beta type-10 (Homo sapiens) (UniProt P40306).
T8 sequence (whole entry): T6 sequence (P40306 whole entry)
The series is described as follows: Inhibition of human 20S immunoproteasome beta-2 at 50 uM using BocLRR-AMC as substrate incubated for 15 mins measured for 45 mins by fluorescence assay relative to control.
Settings: not given
In the case of `NCCCC[C@H](NC(=O)[C@@H](N)Cc1ccc(OCc2ccccc2)cc1)C(=O)N[C@@H](C[C@]1(O)C(=O)Nc2ccccc21)C(=O)NCc1ccccc1`, the inhibition is above 85%.

A further series relates to MCF7. Kind of series: Cytotoxicity against human MCF7 cells assessed as reduction in cell viability after 48 hrs by Hoechst 33342 staining based HCS assay. The format is functional. As to conditions: Homo sapiens, MCF7, 48 h; read-out: EC50.
As for `C[C@H](NC(=O)[C@H](Cc1ccc(OCc2ccccc2)cc1)NC(=O)OC(C)(C)C)C(=O)N[C@@H](C[C@]1(O)C(=O)Nc2ccccc21)C(=O)NCc1ccccc1`, the pEC50 was 4.59.

The target in the next series is T9, Proteasome Macropain subunit MB1 (Homo sapiens) (UniProt P28074).
T9 sequence (whole entry): T3 sequence (P28074 whole entry)
Kind of series: Inhibition of human 20S constitutive proteasome beta-5 at 50 uM using Suc-LLVY-AMC as substrate incubated for 15 mins measured for 45 mins by fluorescence assay relative to control.
Settings: not given
In short, it runs like this: as §2
For `NCCCC[C@H](NC(=O)[C@@H](N)Cc1ccc(OCc2ccccc2)cc1)C(=O)N[C@@H](C[C@]1(O)C(=O)Nc2ccccc21)C(=O)NCc1ccccc1`, the inhibition was above 85%.

The subject of another series is PC-3. The series is described as follows: Cytotoxicity against human PC3 cells assessed as reduction in cell viability after 48 hrs by Hoechst 33342 staining based HCS assay. The format is functional. As to conditions: pc-3. Summed up:
as §3
For the compound `C[C@H](NC(=O)[C@H](Cc1ccc(OCc2ccccc2)cc1)NC(=O)OC(C)(C)C)C(=O)N[C@@H](C[C@]1(O)C(=O)Nc2ccccc21)C(=O)NCc1ccccc1`, the EC50 result was “Not Active”.
